Where a SMILES comes first, the peptide text is derived from it.
Assays:
[1] = In vitro stability to trypsin promoting hydrolysis after 84 hr incubation time; assay type: ADME; settings: read-out: Degradation
Procedure, shortened: (§1)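 Test compound (10 mg) dissolved in 1 mL phosphate buffer pH 8, then 0.5 mg pepsin or trypsin added. Mixture held at 37 °C. Remaining compound was measured hourly by HPLC using 25% CH₃OH in water with 0.1% CF₃COOH, and percent degradation was derived.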

[2] = In vitro stability to pepsin promoting hydrolysis after 84 hr incubation time; assay type: ADME; settings: read-out: Degradation; procedure, shortened: as §1
[3] = In vitro stability to pepsin promoting hydrolysis after 64h incubation time; assay type: ADME; settings: read-out: Degradation; procedure, shortened: as §1
[4] = In vitro stability to trypsin promoting hydrolysis after 64h incubation time; assay type: ADME; settings: read-out: Degradation; procedure, shortened: as §1
[5] = tested on: Rattus norvegicus; experiment: In vivo thrombolytic activity at a dose of 5.0 mg in male rat; assay type: functional
Procedure, shortened: (§2)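 Rat arterial-venous shunt. Arterial blood (1.0 mL) from the right carotid was collected onto a stainless steel helix for 15 min to form a thrombus, which was weighed. The helix was placed in a heparin-filled (50 IU/mL in NS) polyethylene shunt to the left jugular vein. Heparin was injected, then compound. Blood circulated 90 min and the helix was reweighed. Readout was thrombus mass reduction; N=8, NS vehicle, ANOVA.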

[6] = In vitro stability to pepsin promoting hydrolysis after 2 hr incubation time; assay type: ADME; settings: read-out: Degradation; procedure, shortened: as §1
[7] = In vitro stability to trypsin promoting hydrolysis after 2 hr incubation time; assay type: ADME; settings: read-out: Degradation; procedure, shortened: as §1
[8] = In vitro stability to pepsin promoting hydrolysis after 8 hr incubation time; assay type: ADME; settings: read-out: Degradation; procedure, shortened: as §1
[9] = In vitro stability to trypsin promoting hydrolysis after 1 hr incubation time; assay type: ADME; settings: read-out: Degradation; procedure, shortened: as §1
[10] = In vitro stability to pepsin promoting hydrolysis after 1 hr incubation time; assay type: ADME; settings: read-out: Degradation; procedure, shortened: as §1
[11] = tested on: Rattus norvegicus; experiment: In vivo thrombolytic activity at a dose of 10.0 mg in male rat; assay type: functional; procedure, shortened: as §2
[12] = tested on: Rattus norvegicus; experiment: In vivo thrombolytic activity at a dose of 20.0 mg in male rat; assay type: functional; procedure, shortened: as §2
[13] = In vitro stability to trypsin promoting hydrolysis after 8 hr incubation time; assay type: ADME; settings: read-out: Degradation; procedure, shortened: as §1

SMILES	metabolised at 84 h [1]	metabolised at 84 h [2]	metabolised at 64 h [3]	metabolised at 64 h [4]	Activity [5]	metabolised at 2 h [6]	metabolised at 2 h [7]	metabolised at 8 h [8]	metabolised at 1 h [9]	metabolised at 1 h [10]	metabolised at 8 h [13]	other results
C[C@@H]1NC(=O)[C@H](CCCN=C(N)N)NC(=O)[C@@H]2CCCN2C(=O)[C@H](C)NC(=O)[C@H](CCCCN)NC1=O	38%	40%	0%	0%	–	–	–	–	–	–	–	–
C[C@@H]1NC(=O)[C@@H](CCCN=C(N)N)NC(=O)[C@@H]2CCCN2C(=O)[C@H](C)NC(=O)[C@@H](CCCCN)NC1=O	–	–	–	–	10.62 mg	–	–	–	–	–	–	–
C[C@H](NC(=O)[C@@H]1CCCN1C(=O)[C@H](CCCN=C(N)N)NC(=O)CN)C(=O)N[C@@H](CCCCN)C(=O)O (H-GRPAK-OH)	–	–	–	–	9.31 mg	75%	77%	93%	25%	56%	98%	Activity [11]: 13.17 mg; Activity [12]: 16.81 mg
C[C@@H]1NC(=O)[C@@H](CCCCN)NC(=O)[C@H](CCC(N)=O)NC(=O)[C@@H](CCCN=C(N)N)NC(=O)[C@@H]2CCCN2C1=O	–	–	–	–	9.68 mg	–	–	–	–	–	–	–
C[C@@H]1NC(=O)[C@@H](CCCCN)NC(=O)CNC(=O)[C@@H](CCCN=C(N)N)NC(=O)[C@@H]2CCCN2C1=O	–	–	–	–	11.86 mg	–	–	–	–	–	–	Activity [11]: 17.31 mg; Activity [12]: 18.88 mg
C[C@@H]1NC(=O)[C@H](CCCCN)NC(=O)CNC(=O)[C@H](CCCN=C(N)N)NC(=O)[C@@H]2CCCN2C1=O	20%	10%	0%	0%	–	–	–	–	–	–	–	–
C[C@@H]1NC(=O)[C@H](CCCCN)NC(=O)[C@H](CCCCN)NC(=O)[C@H](CCCN=C(N)N)NC(=O)[C@@H]2CCCN2C1=O	35%	30%	0%	0%	–	–	–	–	–	–	–	–
C[C@@H]1NC(=O)[C@@H](CCCCN)NC(=O)[C@H](CCCCN)NC(=O)[C@@H](CCCN=C(N)N)NC(=O)[C@@H]2CCCN2C1=O	–	–	–	–	6.13 mg	–	–	–	–	–	–	–
C[C@H](NC(=O)[C@@H]1CCCN1C(=O)[C@H](CCCN=C(N)N)NC(=O)[C@@H](N)CCC(N)=O)C(=O)N[C@@H](CCCCN)C(=O)O (H-QRPAK-OH)	–	–	–	–	7.02 mg	78%	72%	92%	20%	45%	95%	–
C[C@H](NC(=O)[C@@H]1CCCN1C(=O)[C@H](CCCN=C(N)N)NC(=O)[C@@H](N)CCCCN)C(=O)N[C@@H](CCCCN)C(=O)O (H-KRPAK-OH)	–	–	–	–	0.28 mg	80%	70%	95%	30%	50%	96%	–
C[C@@H]1NC(=O)[C@H](CCCCN)NC(=O)[C@H](CCC(N)=O)NC(=O)[C@H](CCCN=C(N)N)NC(=O)[C@@H]2CCCN2C1=O	20%	25%	0%	0%	–	–	–	–	–	–	–	–
C[C@H](N)C(=O)N[C@@H](CCCN=C(N)N)C(=O)N1CCC[C@H]1C(=O)N[C@@H](C)C(=O)N[C@@H](CCCCN)C(=O)O (H-ARPAK-OH)	–	–	–	–	6.07 mg	50%	95%	98%	79%	10%	99%	–

From ChEMBL document CHEMBL1136633, “Synthesis and thrombolytic activity of fibrinogen fragment related cyclopeptides” (Bioorg Med Chem Lett, 2003)
